# ASAP1 GAP inh: inhibitors of human ASAP1 ArfGAP activity. Q9ULH1. ASAP1-stimulated ARF1 GTP hydrolysis, GDP FP detection. inhibition, % at 16.5 µM. 360,000 compounds, 0.19% hits; in the data active = inhibition above about 25%;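 also: 0% = vehicle with enzyme and substrate and 100% = no enzyme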
# SMARCA2 act: activators of SMARCA2 function. MG213 cells, MMTV-luciferase reporter, dexamethasone, overnight. 370,000 compounds, 1% hits. activation, % at 9.1 µM; in the data active = activation above about 7.8%;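 also: 0% = vehicle wells and 100% = reference activator wells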
# esBAF inh: SWI/SNF esBAF complex inhibition. 350,000 compounds, 2% hits. AID 602393. mouse ES cells, Bmi1-luciferase knock-in reporter, 24 h; 100% = twice the neutral-well signal. reporter increase, % at 12.5 µM; in the data active = activation above about 40%;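 also: 0% = median of the plate's neutral control wells and 100% = double that signal; a rise in the Bmi1 reporter signal indicates esBAF inhibition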
# ARFGAP1 inh: inhibitors of rat ARFGAP1 | Q62848 | Arfgap1-stimulated ARF1 GTP hydrolysis, GDP FP detection | inhibition, % at 16.5 µM | 360,000 compounds, 0.26% hits;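 active = inhibition above a per-plate limit, mean inhibition of low control wells plus 3 SD, cut at about 25% in these data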;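 also: 0% = DMSO wells with enzyme and 100% = wells lacking Arfgap1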
# Target sequence (Q62848 1-136 limits assumed): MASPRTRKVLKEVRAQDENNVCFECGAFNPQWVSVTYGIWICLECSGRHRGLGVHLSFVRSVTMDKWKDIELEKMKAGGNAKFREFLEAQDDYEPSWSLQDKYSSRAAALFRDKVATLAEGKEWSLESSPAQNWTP
#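 material = rat Arfgap1 catalytic domain, aa 1-136 | also added = human ARF1(Δ1-17)-GTP substrate | compound dosing = one concentration, 16.5 µM, DMSO 1.26% | times = GTP hydrolysis reaction 2 h at 25 °C | measured by = FP, GDP Alexa 633 tracer displaced from anti-GDP antibody, 620/688 nm | evaluation = percent inhibition of Arfgap1-stimulated GTP hydrolysis | replication = single well per compound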
# * marks the source's active call; other numbers are inactive results; u = inconclusive; x = not tested or not shown. Sampled rows, rich in hits. Any-hit rate of the full collection: about 2.6%.
SMILES,ASAP1 GAP inh,SMARCA2 act,esBAF inh,ARFGAP1 inh
CC(C)NC(=O)N(C)C[C@@H]1OCCCC[C@H](C)Oc2ccc(NS(=O)(=O)c3cccs3)cc2C(=O)N([C@@H](C)CO)C[C@@H]1C,x,x,1,x
S=C(NCC1CCCO1)Nc1ccc(Cl)cc1Cl (configuration not stated),3,1,49*,6
CO[C@H]1CN(C)C(=O)c2ccc(NC(=O)c3ccno3)cc2OC[C@H](C)N(C(=O)C2CCC2)C[C@H]1C,x,x,2,x
O=C(C[C@@H]1C=C[C@H](NC(=O)C2CC2)[C@H](CO)O1)NCC1CC1,x,x,-6,x
O=C(Nc1ccc(-c2nc3cc(Cl)ccc3c(=O)o2)cc1)c1ccco1,8,2,x,-4
CCCSc1nnc(NC(=O)Nc2ccccc2OC)s1,3,4,47*,6
O=C(COC(=O)c1ccc(N2CCCC2=O)cc1)c1ccccc1,1,1,45*,8
O=C(c1ccncc1)N1C[C@@H]2[C@H](c3ccccc31)[C@@H](CO)N2Cc1ccc(F)cc1,x,x,-1,x
O=C1c2ccccc2NC(c2cccc(Cl)c2)N1N=C1CCCCCC1 (configuration not stated),-13,2,55*,-7
O=c1[nH]c(Cc2cccs2)nc2scc(-c3ccc(Cl)cc3)c12,0,-3,72*,6
COC(=O)c1ccc(C(=O)Nc2ccc(C(C)C)cc2N)cc1,-2,4,47*,8
CCc1ccc2c(c1)C(c1ccncc1)=NNC(c1ccccc1)=N2,9,2,48*,-1
O=C(Nc1ccc2oc(-c3ccccc3)nc2c1)c1ccccc1F,9,2,51*,-4
Cc1cc(C(=O)OCc2nnc(-c3ccccc3)o2)c(C)n1-c1ccccc1,6,-3,26,-1
c1ccc(-n2ncc3c(NCc4ccco4)ncnc32)cc1,-1,-2,57*,6
CCCNC(=O)N(C)C[C@H]1Oc2cc(-c3cncnc3)ccc2S(=O)(=O)N([C@H](C)CO)C[C@H]1C,x,x,2,x
CCCNC(=O)Nc1ccc2c(c1)C(=O)N(C)C[C@@H](OC)[C@@H](C)CN(Cc1ccc(-c3ccccn3)cc1)[C@@H](C)CO2,x,x,6,x
c1ccc(NCCc2ccccn2)cc1,-13,-2,46*,-1
O=[N+]([O-])c1ccc(-c2ccc(/C=N/O)o2)cc1,-11,-4,x,3
Cc1ccccc1OCC1Cc2c(nc(N)c(C#N)c2N)O1 (configuration not stated),-6,7,49*,6
Cc1c(C(=O)Nc2ccncc2)oc2ccccc12,-5,0,37,7
Nc1cccc(Nc2ncnc3ccccc23)c1,-4,-3,-1,8
Cc1ccc(S(=O)(=O)NCC[C@H]2CC[C@H](NC(=O)C3CCOCC3)[C@H](CO)O2)cc1,x,x,4,x
CCc1nc2oc3cc(OC)ccc3c(=O)c2c(=O)n1-c1ccccc1,-1,1,45*,-2
COc1cccc(NC(=O)c2nc(SC)ncc2Cl)c1,1,-2,-3,-7
SMILES,ASAP1 GAP inh,SMARCA2 act,esBAF inh,ARFGAP1 inh
O=C(NCCCc1ccccc1)c1cccc(NC(=O)c2ccccc2)c1,-22,-2,7,10
Cc1ccc2oc3ccccc3c(=O)c2c1,-4,-1,62*,-10
O=C(Nc1ccc(-c2nc3c(ccc4ccccc43)o2)cc1)c1ccco1,13,2,50*,3
c1ccc(OCc2nnc(SCc3nc4ccccc4[nH]3)n2-c2ccccc2)cc1,x,-5,x,x
COc1ccc(S(=O)(=O)Nc2ccc3c(c2)C(=O)N([C@@H](C)CO)C[C@@H](C)[C@@H](CN(C)CC2CCCCC2)O3)cc1,x,x,0,x
COc1ccc(C(=Cc2ccccc2)C(=O)O)cc1,8,-2,2,1
Cn1cc(Cl)c(C(=O)OCC(=O)Nc2nc(-c3ccc(Br)cc3)cs2)n1,-3,8,61*,20
C[C@@H]1CN([C@@H](C)CO)C(=O)c2cc(NS(=O)(=O)c3cn(C)cn3)ccc2O[C@@H]1CN(C)Cc1ccccc1,x,x,-2,x
Fc1ccc(Nc2nc3ccccc3s2)cc1,2,2,46*,-3
CCc1ccc2nc(N3CCN(C(=O)C(C)(C)C)CC3)sc2c1,0,-2,u,-8
O=C(Nc1cccc(F)c1)N1C[C@@H]2[C@H](c3ccccc31)[C@@H](CO)N2C(=O)C1CCOCC1,x,x,-7,x
Cc1ccc(OCc2nc(-c3cccnc3)no2)cc1C,-14,1,37*,3
O=C(CC(F)(F)F)N1C[C@@H]2[C@H](c3ccccc31)[C@H](CO)N2C(=O)Cc1ccccc1,x,x,-2,x
Cc1ccc(NC(=O)NC2CCCCC2)cc1Cl,0,3,85*,3
Cc1noc(C)c1NC(=O)N(C)C[C@@H]1Oc2ccc(NC(=O)Cc3ccccc3)cc2C(=O)N([C@H](C)CO)C[C@H]1C,x,x,-3,x

# Compound activity (PubChem)
